DNMT1 inh: human DNMT1 methyltransferase inhibitors, primary screen, biochemical, molecular beacon, fluorescence, HinP1I cleavage, uHTS | inhibition (reported as % activation of signal), % at 10 µM | 360,000 tested, 0.83% active | AID 588458, 2011 | DNA (cytosine-5)-methyltransferase 1 (Homo sapiens), P26358; in the data active means inhibition above about 50%
STEP inh: STEP phosphatase inhibitors, primary screen, biochemical, fluorescence intensity, uHTS. Tyrosine-protein phosphatase non-receptor type 5 (Homo sapiens), P54829. recombinant STEP, OMFP fluorogenic substrate. inhibition, % at 20 µM. 360,000 tested, 0.25% active. AID 588621, 2011;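 active means inhibition at 20 µM, scaled per plate between control wells, above about 37%, limit read from the data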;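 further: 0% = DMSO with enzyme and substrate and 100% = substrate only without enzyme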
Target sequence (P54829 whole entry, looked up): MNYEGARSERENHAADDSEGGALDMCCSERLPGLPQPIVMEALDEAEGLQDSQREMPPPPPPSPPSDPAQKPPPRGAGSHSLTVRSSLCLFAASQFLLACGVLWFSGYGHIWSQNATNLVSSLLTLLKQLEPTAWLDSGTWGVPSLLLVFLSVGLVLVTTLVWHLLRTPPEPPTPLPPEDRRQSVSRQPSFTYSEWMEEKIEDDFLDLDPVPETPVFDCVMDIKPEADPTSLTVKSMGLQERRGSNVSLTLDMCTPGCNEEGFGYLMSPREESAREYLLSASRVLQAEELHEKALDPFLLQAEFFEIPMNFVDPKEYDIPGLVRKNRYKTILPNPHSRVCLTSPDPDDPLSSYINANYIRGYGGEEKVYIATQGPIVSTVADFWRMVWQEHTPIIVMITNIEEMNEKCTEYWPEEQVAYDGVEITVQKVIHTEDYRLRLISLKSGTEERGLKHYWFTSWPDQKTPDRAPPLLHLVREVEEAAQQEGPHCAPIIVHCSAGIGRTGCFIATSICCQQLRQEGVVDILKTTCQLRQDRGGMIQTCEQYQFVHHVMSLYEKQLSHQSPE
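Assay system: isolated STEP enzyme / Timing: 20 min at room temperature, dark / Doses: 20 µM, 1% DMSO / Technique: fluorescence intensity, excitation 480 nm, emission 540 nm / Reagent: fluorogenic phosphatase substrate OMFP at 25 µM final / Measure: percent inhibition scaled to no-enzyme and uninhibited-enzyme controls, plate-pattern corrected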
LMPTP block: LMPTP phosphatase inhibitors, primary screen, biochemical, fluorescence intensity, uHTS | 360,000 tested, 0.22% active | inhibition, % at 20 µM | AID 651560, 2012 | recombinant LMPTP-A, OMFP fluorogenic substrate;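 active means compounds that cut the enzyme signal by at least half of the control window in the single-dose screen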;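 further: plate controls were DMSO wells with enzyme plus substrate for no effect and substrate without enzyme for full effect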
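material = LMPTP-A | quantity = 0.625 nM enzyme | reagent = OMFP substrate, 400 µM final | buffer or medium = Bis-Tris pH 6.0, DTT, detergent | detection = endpoint fluorescence intensity from OMFP dephosphorylation | dosing = single 20 µM dose | read-out basis = % inhibition relative to no-enzyme and uninhibited control wells | control set = no-enzyme and uninhibited controls | timing = 50 min at room temperature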
Scp-1 inhibitor: Scp-1 phosphatase inhibitors, primary screen, biochemical, colorimetric, uHTS; inhibition, % at 20 µM; 340,000 tested, 0.88% active; Recombinant Scp1, phosphopeptide, malachite green phosphate absorbance; Carboxy-terminal domain RNA polymerase II polypeptide A small phosphatase 1 (Homo …;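 active means inhibition above about 50% at 20 µM, limit read from the data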;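 further: plate controls were DMSO wells with enzyme for no effect and wells lacking enzyme for full effect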
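Times: enzyme reaction 45 min at room temperature, colour 5 min, stabilisation 30 min. Material: SCP-1 catalytic fragment, aa 76-261. Medium: Acidic Tris acetate buffer with magnesium and detergent. Signal: colorimetric free-phosphate detection, absorbance 630 nm. Read-out basis: % inhibition of SCP-1 phosphate liberation. Reagent: Phosphorylated 17-residue peptide substrate.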
SUMO1-SIM PPI: modulators of SUMO1 protein-protein interactions, primary screen, biochemical, uHTS | Small ubiquitin-related modifier 1 (Homo sapiens), P63165 | SUMO1 binding to a labelled peptide, TR-FRET, 1 h | inhibition, % at 20 µM | 360,000 tested, 0.33% active | AID 602429, 2012; in the data active means inhibition above about 37%
Target sequence (P63165 whole entry, looked up): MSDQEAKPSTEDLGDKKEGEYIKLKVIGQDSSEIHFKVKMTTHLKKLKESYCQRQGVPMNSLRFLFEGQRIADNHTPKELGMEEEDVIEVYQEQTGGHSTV
DNMT1 inh conf: DNMT1 methyltransferase inhibitor retest, confirmation, biochemical, molecular beacon, fluorescence, single concentration; shares compounds with DNMT1 inh; DNMT1 molecular beacon HinP1I cleavage; inhibition, % at 10 µM; 2,300 tested, 8% active; AID 602385, 2012;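 active means average inhibition of at least 30% in the single-concentration confirmation test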
DNMT1 interf: beacon fluorescence artifact counter-screen; activation (fluorescence interference), % at 10 µM; 2,300 tested, 1% active; shares compounds with DNMT1 inh; DNMT1 molecular beacon spectral interference counterscreen, fluorescence 485/520;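 active means activation of at least 30% at 10 µM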;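 further: DNMT1 catalytic domain with a HinP1I cleavage step and a FAM/dabcyl DNA beacon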
STEP conf: STEP phosphatase inhibitor hit confirmation, biochemical, fluorescence intensity, single concentration | 520 tested, 32% active | shares compounds with STEP inh | inhibition, % at 20 µM | recombinant STEP, OMFP fluorogenic substrate; call rule not given here;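 further: 0% = enzyme with substrate plus DMSO and 100% = substrate without enzyme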
Active calls of the source: *; · = not tested or not shown. This is a sample that favours compounds with a hit; in the whole collection about 1.7% have one here.

SMILES	DNMT1 inh	STEP inh	LMPTP block	Scp-1 inhibitor	SUMO1-SIM PPI	STEP conf	others
O=C(Nc1nnc(-c2ccc(Cl)cc2)o1)c1nc2ccccc2s1	-12	72*	15	-10	7	5
Cn1nc(CC(=O)NCc2cccc3ccccc23)c2ccccc2c1=O	-1	-6	0	-6	-2	·
O=C(COc1ccc([N+](=O)[O-])cc1)Nc1ccc(CN2CCOCC2)cc1	12	2	0	-1	-13	·
COCCn1c(SCC(=O)Nc2ccc3c(c2)OCCO3)nc2ccccc2c1=O	2	-2	0	·	4	·
COc1ccc(Nc2nc(=O)c3cc([N+](=O)[O-])ccc3s2)cc1	65*	43*	80*	1	-7	-4	DNMT1 inh conf=1;DNMT1 interf=-6
Cc1nc2sccn2c(=O)c1S(=O)(=O)NCC(C)c1ccccc1 (stereo unspecified)	1	1	-1	-5	3	·
COc1ccc(-c2csc3nc(-c4cccnc4)nc(N4CCC(C(N)=O)CC4)c23)cc1OC	-20	50*	1	0	-9	29
Cc1nn2c(CN(C(=O)COc3ccccc3)c3ccccc3)nnc2c2ccccc12	-1	122*	0	3	7	-1
NC1=NC(=O)C(=Cc2ccccc2)S1	-5	2	0	2	-26	·
COCCn1c(SCC(=O)Nc2ccc3[nH]c(=O)[nH]c3c2)nc2ccccc2c1=O	2	38*	-2	-16	6	3
COc1ccccc1Nc1ccc([N+](=O)[O-])cc1N	-8	47*	3	4	-39	40*
CC(=O)Nc1ccc(NC(=O)C2CCCN2C(=O)Nc2ccccc2[N+](=O)[O-])cc1 (stereo unspecified)	80*	85*	0	-2	-24	7	DNMT1 inh conf=2;DNMT1 interf=6
Cc1cccc(C(=O)Nc2ccc(N3CCN(c4ccc(C(F)(F)F)cn4)CC3)nc2)c1	70*	77*	50	10	1	4	DNMT1 inh conf=1;DNMT1 interf=2
C[C@@H](NC(=O)c1ncn2c1c(=O)[nH]c1ccc(Br)cc12)c1ccccc1	93*	50*	58*	·	-22	-1	DNMT1 inh conf=4;DNMT1 interf=0
COc1ccc(COc2ccsc2C(=O)Nc2ccc(Cl)c(Cl)c2)cc1	47	55*	21	42	0	14
COc1ccc(C(=O)Nc2ccc(/C(C)=N/NC(=O)c3ccncc3)cc2)cc1	22	82*	54*	·	-6	19
CCc1ccc(NC(=O)C2CCN(S(=O)(=O)c3c(C)noc3C)CC2)cc1	1	-1	2	-10	0	·
O=C(N/N=C/c1ccncc1)c1cccc(S(=O)(=O)Nc2ccc(Cl)cc2)c1	3	74*	26	11	79*	95*
Cc1ccc(NC(=S)NCC2CCN(C(C)c3ccccc3)C2)cc1 (stereo unspecified)	0	47*	1	-10	0	10
CCc1nc2c(OCc3ccc(Cl)cc3Cl)cccn2c1N(C)C(=O)c1ccccc1F	-3	6	13	·	1	·
CCOC(=O)CC1C(=O)NCCN1C(=S)NC(=O)c1ccc(C)c(Br)c1 (stereo unspecified)	2	-1	-2	·	7	·
CCC(C)NC(=O)C1CCN(S(=O)(=O)c2ccc(OC)cc2)CC1 (stereo unspecified)	3	0	-1	2	3	·
COc1ccccc1NC(=O)CCc1nnc2ccc(N3CCCCC3)nn12	-1	-3	-1	-5	-3	·
O=C(CN1C(=O)NC2(CCc3ccccc32)C1=O)c1c[nH]c2ccccc12 (stereo unspecified)	-16	-1	1	-3	-4	·
CC(C)C[C@H]1CNC(=S)N1CC1CCN(CCCCc2ccccc2)CC1	2	5	-2	4	3	·
SMILES	DNMT1 inh	STEP inh	LMPTP block	Scp-1 inhibitor	SUMO1-SIM PPI	STEP conf	others
COc1cc2c(cc1NC(=O)c1cccc([N+](=O)[O-])c1)oc1ccccc12	47	84*	66*	28	-2	12
COCCOc1ccc(C(F)(F)F)cc1NC(=O)COC(=O)c1cc([N+](=O)[O-])ccc1N1CCOCC1	-2	-3	3	-18	-22	·
C[C@H](NC(=O)c1ncn2c1c(=O)[nH]c1ccc(Br)cc12)c1ccccc1	90*	54*	56*	·	-26	0	DNMT1 inh conf=2;DNMT1 interf=-2
Cc1cc(C)c(S(=O)(=O)Nc2nnc(C(C)C)s2)c(C)c1	1	-2	-1	-6	7	·
CCc1ccccc1NC(=O)N1CCCC(CCC(=O)N(C)CCc2ccccn2)C1 (stereo unspecified)	1	117*	1	-4	2	12
Cc1ccc(Cn2c(SCC(=O)N(C)C3CCS(=O)(=O)C3)nc3ccccc3c2=O)cc1 (stereo unspecified)	1	0	0	-4	-1	·
CCOC(=O)N1CCC(N(CCN(C)C)C(=S)Nc2cc(Cl)ccc2C)CC1	-1	65*	-10	-13	3	36*
N#Cc1c(NC(=O)/C=C/c2ccco2)sc2c1CCCC2	7	1	1	6	-4	·
CC(Oc1ccc(Br)cc1)C(=O)N(Cc1ccccc1)c1c(N)n(Cc2ccccc2)c(=O)[nH]c1=O (stereo unspecified)	3	1	-1	·	0	·
CCN1C(=NCc2ccco2)N[C@@H](c2cccc(C(F)(F)F)c2)C(C(=O)OC)=C1C	3	-2	-1	4	-20	·
Cc1ccc(NC(=O)CNC(=O)c2ccc(OC(F)F)cc2)cc1S(=O)(=O)N1CCCCCC1	-14	-3	3	-10	5	·
S=C(NCCc1ccccc1)Nc1c(Cl)cccc1Cl	1	96*	1	17	-4	51*
Cc1cc([N+](=O)[O-])ccc1NC(=O)Cc1ccc(F)cc1	-1	117*	-1	-5	-10	1
COCCN(C(=S)Nc1c(C)cc(C)cc1C)C(C)c1cccnc1 (stereo unspecified)	-2	50*	1	-7	2	21*
COc1ccc(CN2CCN(c3ccccc3OC)CC2)cc1OC	67*	91*	-1	0	-5	-4	DNMT1 inh conf=1;DNMT1 interf=4
Cc1c(C(=O)N2CCN(c3ccccc3)CC2)sc2nc3n(c(=O)c12)CCC3	0	0	-1	-5	1	·
CCc1cc(C(=O)N/N=C/c2ccc(OC)cc2)c2ccccc2n1	2	-1	0	-1	-1	·
CN(C)CCNC(=O)c1sc2nc(-c3ccccc3)cc(C(F)(F)F)c2c1N	-2	3	-4	-5	-33	·
Cc1cc(C)c2nc(-c3ccccn3)cc(C(=O)Nc3ccc(S(=O)(=O)Nc4onc(C)c4C)cc3)c2c1	68*	41*	4	28	14	72*
Cc1cccc(N2CCN(C(=O)CCNS(=O)(=O)c3ccc4c(c3)oc(=O)n4C)CC2)c1C	-2	74*	0	7	-3	1
